# The list is not random: actives were taken first. Their share in the collection is about 0.98%.
# ERAP1 HTS inh = ERAP1 (human) enzyme inhibition | Q9NZ08 | recombinant ERAP1, Leu-AMC fluorescence, 60 min | inhibition, % at 10.7 µM | hit rate 0.15% among 340,000 | AID 652197;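 active = mean replicate inhibition of at least 30%, or all replicates individually reaching that 30% level; inactive = mean below 30% and not every replicate reaching it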;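 note: 0% = neutral control wells and 100% = L-leucinethiol positive control wells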
# Statin myotox sup = suppressors of simvastatin-induced myotoxicity in C2C12 myotubes; ATP luminescence, 48 h; scaled: DMSO 0, geranylgeraniol control 100; rescue of ATP level, % at 7.49 µM; hit rate 0.78% among 330,000; AID 602340;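 active = mean ATP rescue above about 67%, or every replicate alone reaching that limit, limit read from the data, passing the limit was not always enough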;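 note: myotubes were challenged with 10 µM simvastatin during compound exposure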
# PGC1a acetyl inh = modulators of PGC1a acetylation. AID 651687. hit rate 0.17% among 350,000. inhibition, % at 15.6 µM. U2OS PGC1a acetylation, AlphaScreen anti-acetyl-lysine; with virally co-expressed GCN5 acetyltransferase;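 active = every replicate shows inhibition of at least 40%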;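 note: 0% = neutral control wells and 100% = positive control wells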
# Rtt109 HAT inh = blocks Candida albicans Rtt109/Vps75 acetyltransferase activity; AID 540336; purified Rtt109/Vps75, ThioGlo CoA-SH fluorescence, 4 h; hit rate 0.16% among 330,000; inhibition, % at 34.9 µM; Q5AAJ8;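 active = inhibition of at least 50% in every replicate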
# Target sequence (Q5AAJ8 whole entry, looked up): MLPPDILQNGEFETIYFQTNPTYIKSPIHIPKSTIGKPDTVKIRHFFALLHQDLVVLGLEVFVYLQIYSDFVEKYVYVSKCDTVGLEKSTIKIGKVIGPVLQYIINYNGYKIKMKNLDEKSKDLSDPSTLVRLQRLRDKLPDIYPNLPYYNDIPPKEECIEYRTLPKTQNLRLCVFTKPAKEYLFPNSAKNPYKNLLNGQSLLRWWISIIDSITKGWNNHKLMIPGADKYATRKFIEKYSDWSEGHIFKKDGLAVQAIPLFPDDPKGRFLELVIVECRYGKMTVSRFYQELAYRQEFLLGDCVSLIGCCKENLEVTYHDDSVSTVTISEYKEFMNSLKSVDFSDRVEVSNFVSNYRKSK
# S100A4 MyoIIA = blocks human S100A4 binding to myosin IIA peptide. P26447. S100A4/TAMRA-MyoIIA peptide fluorescence polarization. inhibition, % at 10.7 µM. hit rate 0.14% among 360,000;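 active = mean inhibition of at least 70% across replicates, with every replicate also reaching that level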
# Target sequence (P26447 whole entry, looked up): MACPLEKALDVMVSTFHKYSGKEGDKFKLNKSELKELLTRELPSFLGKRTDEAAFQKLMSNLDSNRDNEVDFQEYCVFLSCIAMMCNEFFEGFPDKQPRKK
#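 Compound dosing: one dose per compound; test system: human S100A4 monomer with TAMRA-labelled myosin IIA peptide; probe or stimulus: TAMRA-labelled myosin IIA heavy-chain peptide probe, 5 nM; medium: HEPES buffer with Ca2+, pH 7.2; schedule: 5 min incubation before reading; benchmarks: neutral control DMSO, positive control TFP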
# * = called active by the depositor; / = not tested or not shown; ! = repeats disagree.
SMILES,ERAP1 HTS inh,Statin myotox sup,PGC1a acetyl inh,Rtt109 HAT inh,S100A4 MyoIIA
COC(=O)C1=C(c2ccc(OC(F)(F)F)cc2)C[C@@H]2CC[C@H]1N2C(=O)NCCOc1ccc(OC)cc1,/,128.2*,-8.0,9.2,4.0
COC(=O)C12OCC34C(CC5C(C)=C(O)C(=O)CC5(C)C3C(O)C1O)OC(=O)C(OC(=O)/C=C(\C)C(C)C)C24 (stereo not drawn),0.3,/,86.2*,-7.1,-2.1
CN(C)c1ccc(/C=C/c2cc[n+](C)c3ccccc23)cc1,10.5,-57.9,4.9,180.9*!,-7.5
C[N+]1(CC2COC(c3ccco3)O2)CCCCC1 (stereo not drawn),80.1*,/,2.5,/,-4.5
C[C@@H]1CN([C@H](C)CO)C(=O)c2c(c3ccccc3n2C)-c2ccccc2CO[C@H]1CN(C)C(=O)Oc1ccccc1,2.8,/,-18.7,/,7.1
O=c1c2ccccc2nc(-c2ccco2)n1-c1ccccn1,/,120.1*,8.9,-6.5,/
COC(=O)C1=C(c2ccc(F)cc2OCc2ccccc2)C[C@@H]2CC[C@H]1N2C(=O)NCc1cccc(OC)c1,1.5,0.6,/,-0.2,-5.0
COC(=O)C1=C(c2ccc(F)cc2OCc2ccccc2)C[C@@H]2CC[C@H]1N2C(=O)NCc1ccc(OC)cc1,/,83.9*,29.5,-18.0,-24.3
COC(=O)C1=C(c2ccc(F)cc2OCc2ccccc2)C[C@@H]2CC[C@H]1N2C(=O)NCc1ccc(Br)cc1,-1.4,75.5*,-21.4,-2.7,-1.5
O=C(NC1CCCCC1)Oc1cc2oc(=O)sc2cc1Cl,22.9,/,3.7,89.5*,14.6
CNC(=O)OCCc1n(C)cc[n+]1C,102.1*,6.5,/,-1.8,-5.9
CCc1nc2ccccc2c(=O)n1-c1ccc2ccccc2c1,/,122.5*,1.3,0.2,/
O=C(CN1CCN(Cc2ccc(Cl)cc2)C1=O)N1CCC2(CC1)OCCO2,/,86.8*,13.8,-1.8,/
CCOC(=O)C1CCCN(c2ccc([N+](=O)[O-])c3nonc23)C1 (stereo not drawn),20.4,/,/,-1.2,169.9*
COc1ccc(CCNC2CCCCC2)cc1OC,5.5,/,/,7.0,-1.2
CC(=O)c1c(C)n(Cc2ccccc2)c2ccc(O)cc12,-0.8,16.4,7.6,6.1,24.8
COC(=O)CC1(Cc2ccccc2)C(=O)NC(=O)NC1=O,/,2.8,-7.0,-2.3,/
CC(=O)OC1(C)CC(C)C(=O)C(C(O)CC2CC(=O)NC(=O)C2)C1 (stereo not drawn),/,83.4*,92.7*,-0.3,4.9
O=C(Cc1cccnc1)N1CCCCN2[C@@H](CO)[C@@H](c3ccc(/C=C/c4ccccc4)cc3)[C@@H]2C1,-2.9,/,12.6,/,4.3
C[C@@H]1C[C@@H]([C@H](O)CC2CC(=O)NC(=O)C2)C(=O)[C@@H](C)C1,-2.4,172.9*,72.7*,10.1,8.9
CC(=O)OC1C(O)C(C)OC(OC2C(OC(=O)C3CCC4C(C3)OC3(CC(OC(=O)/C=C/c5ccccc5)C(C)CO3)C43CO3)OC(C)C(O)C2OC(C)=O)C1O (stereo not drawn),-4.4,/,77.7*,-4.3,-2.7
O=C(Cc1ccccc1)N1CC2(C1)[C@@H](c1ccccc1)[C@@H](CO)N2Cc1cccc(F)c1,-2.8,/,2.9,/,-2.6
Clc1ccc(COC(Cn2ccnc2)c2ccc(Cl)cc2Cl)c(Cl)c1 (stereo not drawn),0.6,-5.4,-26.0,74.3*!,0.9
C[C@H]1CN([C@@H](C)CO)C(=O)c2c(c3ccccc3n2C)-c2ccccc2CO[C@@H]1CN(C)C(=O)Oc1ccccc1,-0.4,/,-1.9,/,5.7
C=C1C(=O)O[C@@H]2C[C@@H](C)[C@@H]3C=CC(=O)[C@@]3(C)[C@@H](O)[C@H]12,-1.0,-164.1,47.0*,4.1,2.1
SMILES,ERAP1 HTS inh,Statin myotox sup,PGC1a acetyl inh,Rtt109 HAT inh,S100A4 MyoIIA
CCC(c1nnnn1-c1ccc(OC)cc1)N1CCC(n2c(=O)[nH]c3ccccc32)CC1 (stereo not drawn),/,-1.8,0.2,/,-1.2
CN(C)c1ccc(/C=C/C=C/c2sc3ccccc3[n+]2C)cc1,9.9,/,4.8,-0.5,-81.3
CCCCCCn1c(N)c(C(=O)NCCN2CCOCC2)c2nc3ccccc3nc21,/,111.8*,-13.0,7.6,/
N#Cc1c(N2CCNCC2)nc(-c2ccco2)c2c1CCCC2,44.8*,/,1.8,-1.9,-10.4
O=C(Cc1cccnc1)N1CCCCN2[C@@H](CO)[C@@H](c3ccc(C#CC4(O)CCCC4)cc3)[C@@H]2C1,3.1,-5.3,-2.3,/,98.0*
CCCCC1(CN2CCCC2=O)C(=O)NC(=O)NC1=O,/,106.4*,-18.3,7.8,/
CCC1(Oc2ccccc2)C(=O)NC(=O)NC1=O,5.6,107.9*,7.4,-2.2,-3.8
COC(=O)[C@@H]1N[C@@H]2c3ccc(C4=CCCC4)c(=O)n3C[C@@H]2[C@H]1CO,-1.3,7.6,/,/,-0.8
COC(=O)C1=C(c2ccc(F)cc2OCc2ccccc2)C[C@@H]2CC[C@H]1N2C(=O)NCc1ccc(N(C)C)cc1,1.1,-15.0,/,-1.8,-4.2
CCCCc1nc(N2CCNCC2)c(C#N)c2c1CSC(C)(C)C2,/,-0.1,19.8,-6.8,/
COc1ccc(C=C2C(=O)NC(=S)NC2=O)cc1OC,36.9*,-2.7,-5.8,0.1,-3.6
COc1ccc(-n2nnnc2C(CCc2ccccc2)N2CCC(n3c(=O)[nH]c4ccccc43)CC2)cc1 (stereo not drawn),2.2,-14.4,55.0*,/,4.9
COC(=O)[C@H]1[C@H](CO)[C@H]2Cn3c(ccc(-c4cccnc4)c3=O)[C@@H]1N2CCc1ccccc1,-0.4,-53.9,/,/,-3.3
COc1cccc(-c2ccc([C@@H]3[C@H]4CN(C(=O)Cc5ccncc5)CCCCN4[C@H]3CO)cc2)c1,/,/,-27.4,/,-3.3
C/C=C/c1ccc(C2[C@@H]3CN(Cc4cccc(F)c4)C[C@H]2N3)cc1 (stereo partly drawn),1.9,/,-13.9,/,-3.1
O=C(CN1CCN(Cc2cccc(Cl)c2)C1=O)N1CCC2(CC1)OCCO2,/,/,1.8,-4.3,/
O=C(O)[C@@H]1[C@@H](CO)[C@@H]2Cn3c(ccc(C4=CCCCC4)c3=O)[C@H]1N2CCc1ccccc1,/,-34.0,/,/,/
COc1ccc(CCNC2(C#N)CCCCC2)cc1OC,2.1,17.8,83.6*,/,1.2
CC(=O)c1c(C)n(C2CCCCC2)c2ccc(O)cc12,0.1,/,55.3*,-0.6,13.5
CCCCCn1c(N)c(C(=O)NCCN2CCOCC2)c2nc3ccccc3nc21,/,-50.1,-22.3,-2.3,/
O=C(Cc1cccnc1)N1CCCCN2[C@H](CO)[C@H](c3ccc(C#CC4(O)CCCC4)cc3)[C@@H]2C1,-0.8,7.8,0.7,/,-1.7
COc1ccc(C#Cc2ccc([C@H]3[C@H]4CN(C(=O)Cc5cccnc5)CCCCN4[C@H]3CO)cc2)cc1,-0.4,/,-11.9,/,29.0
O=C(Cc1ccccc1)N1CCCCN2[C@@H](CO)[C@H](c3ccc(-c4ccccc4)cc3)[C@@H]2C1,0.0,/,-4.9,/,1.0

# Screening results: PubChem, Broad Institute
